Reference: ChEMBL document CHEMBL1671855, “Establishment of a cell-based assay for screening of compounds inhibiting very early events in the cytomegalovirus replication cycle and characterization of a compound identified using the assay” (Antimicrob Agents Chemother, 2008)
Calls of active or inactive are those of the source. No cut-off for these calls is given here.

Experiments:
[1] = Antiviral activity against Murine cytomegalovirus strain Smith infected in mouse NIH 3T3 cells after 4 to 5 days by plaque reduction assay; format: functional, cell-based; conditions: Murid betaherpesvirus 1, NIH3T3
How it was run: (§1)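 Semiconfluent fibroblasts (HCMV Towne in HFL, GPCMV in guinea pig lung fibroblasts, MCMV Smith in NIH 3T3) in 12-well plates inoculated with 50 or 100 PFU, centrifuged 600 × g 30 min, 1–2 h at 37°C; inoculum replaced by twofold compound dilutions in 1% methylcellulose, 4% FBS. Incubation 4–5 d MCMV, 6–7 d GPCMV, 10–12 d HCMV; crystal violet/formalin stain, plaques counted, triplicate; EC50 by linear regression of log concentration vs % plaque reduction.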

Human betaherpesvirus 5 [2] = assay: Antiviral activity against Human cytomegalovirus Towne infected in human HFL after 10 to 12 days by plaque reduction assay; format: functional, organism-based; conditions: Human betaherpesvirus 5, Towne; how it was run: as §1
Caviid betaherpesvirus 2 = assay: Antiviral activity against Guinea pig cytomegalovirus (strain 22122; ATCC VR-682) infected in guinea pig lung fibroblast after 6 to 7 days by plaque reduction assay; format: functional, organism-based; how it was run: as §1
Human betaherpesvirus 5 [3] = assay: Antiviral activity against 0.05 MOI Human cytomegalovirus Towne infected in human hTERT-BJ1 cells assessed as decrease in IE1 gene expression at 20 uM after 24 hrs by RT-PCR; format: functional, organism-based; conditions: BJ
How it was run: (§2)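 hTERT-BJ1 cells (4 × 10^5 per T12.5 flask) infected with HCMV at MOI 0.05, cultured with DMSO, 15 μM roscovitine or 20 μM test compound for set periods; cells washed with PBS, stored at −80°C, total RNA purified; IE1, IE2 and G6PD transcripts by quantitative RT-PCR, IE1/IE2 given as CT after normalization to G6PD; triplicate experiments, mean and SD.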

Human betaherpesvirus 5 [4] = assay: Antiviral activity against Human cytomegalovirus Towne infected in human hTERT-BJ1 cells assessed as decrease in ICP22 mRNA level at 20 uM after 48 hrs by immunofluorescent assay; format: functional, organism-based; conditions: BJ
Human betaherpesvirus 5 [5] = assay: Antiviral activity against Human cytomegalovirus Towne infected in human hTERT-BJ1 cells assessed as inhibition of virus induced infection after 12 hrs post infection by luciferase reporter gene assay; format: functional, organism-based; conditions: BJ
How it was run: (§3)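 hTERT-BJ1 cells (3 × 10^4/well, 96-well) infected next day with 2 × 10^3 PFU HCMV Towne and given 20 μM compound or DMSO over varied windows: added at set times and kept to harvest, removed at set times, or present 24 h from set start times. Luciferase measured at 48 h p.i. in three wells; mean and SD.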

Human betaherpesvirus 5 [6] = assay: Antiviral activity against Human cytomegalovirus Towne infected in human hTERT-BJ1 cells assessed as decrease in IE1 mRNA level at 5 uM after 24 hrs by immunofluorescent assay; conditions: BJ
Human betaherpesvirus 5 [7] = assay: Antiviral activity against 0.05 MOI Human cytomegalovirus Towne infected in human hTERT-BJ1 cells assessed as decrease in IE1 gene expression at 15 uM after 24 hrs by RT-PCR; format: functional, organism-based; conditions: BJ; how it was run: as §2
Human betaherpesvirus 5 [8] = assay: Antiviral activity against Human cytomegalovirus Towne infected in human hTERT-BJ1 cells assessed as inhibition of attachment of virus particles to the cell surface at 1 mg/ml after 2 hrs post infection by quantitative PCR; format: functional, organism-based; conditions: BJ
Human betaherpesvirus 5 [9] = assay: Antiviral activity against 0.05 MOI Human cytomegalovirus Towne infected in human hTERT-BJ1 cells assessed as decrease in IE2 gene expression at 20 uM after 24 hrs by […]; format: functional, organism-based; conditions: BJ; how it was run: as §2
[10] = Cytotoxicity against human hTERT-BJ1 cells; format: cell-based, BJ
How it was run: (§4)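 Cells at 20–25% confluence in 96-well plates cultured 2–4 days with twofold serial compound dilutions or matching DMSO; supernatant removed, cells rinsed, viability read as ATP luminescence (CellTiter-Glo); triplicate; 50% cytotoxic concentration from log concentration vs RLU plot.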

Human betaherpesvirus 5 [11] = assay: Antiviral activity against Human cytomegalovirus Towne infected in human hTERT-BJ1 cells assessed as decrease in G6PD gene expression at 15 uM after 24 hrs by RT-PCR; format: functional, organism-based; conditions: BJ; how it was run: as §2
Human betaherpesvirus 5 [12] = assay: Antiviral activity against Human cytomegalovirus Towne infected in human hTERT-BJ1 cells assessed as inhibition of virus induced infection after 48 hrs post infection by luciferase reporter gene assay; format: functional, organism-based; conditions: BJ; how it was run: as §3
Human betaherpesvirus 5 [13] = assay: Antiviral activity against Human cytomegalovirus Towne infected in human hTERT-BJ1 cells assessed as inhibition of virus induced infection after 6 hrs post infection by luciferase reporter gene assay; format: functional, organism-based; conditions: BJ; how it was run: as §3
[14] = Selectivity index, ratio of CC50 for human lung fibroblast cells to EC50 for Human cytomegalovirus Towne; format: toxicity, cell-based; conditions: read-out: Selectivity Index
Human betaherpesvirus 5 [15] = assay: Antiviral activity against 0.05 MOI Human cytomegalovirus Towne infected in human hTERT-BJ1 cells assessed as inhibition of viral DNA replication at 20 uM by qPCR; format: functional, organism-based; conditions: BJ
How it was run: (§5)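 hTERT-BJ1 cells infected with HCMV at MOI 0.05 or 3.0, cultured for set durations with DMSO, 20 μM or 5 μM compound; DNA extracted (QIAamp) and HCMV UL83 and human albumin genes quantified by qPCR against plasmid and cellular DNA standards; viral copies divided by albumin copies as copies per cell; triplicate experiments, mean and SD.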

Human betaherpesvirus 5 [16] = assay: Antiviral activity against Human cytomegalovirus Towne infected in human hTERT-BJ1 cells assessed as decrease in IE2 mRNA level at 5 uM after 24 hrs by immunofluorescent assay; format: functional, organism-based; conditions: BJ
Human betaherpesvirus 5 [17] = assay: Antiviral activity against human cytomegalovirus Towne infected in human U4C-48 cells assessed as decrease in viral titer by luciferase reporter gene assay; format: functional, organism-based; conditions: Human betaherpesvirus 5, Towne
How it was run: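 U4C-48 reporter cells (U373MG carrying TRL4 promoter-luciferase) infected with HCMV laboratory strain or clinical isolates and cultured 2 days with compound dilutions; luciferase read by chemiluminescence, triplicate. EC50 taken as concentration reducing luciferase to the level of cells given half the virus inoculum.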

Human betaherpesvirus 5 [18] = assay: Antiviral activity against Human cytomegalovirus Towne infected in human hTERT-BJ1 cells assessed as inhibition of virus induced infection after 24 hrs post infection by luciferase reporter gene assay; format: functional, organism-based; conditions: BJ; how it was run: as §3
Human betaherpesvirus 5 [19] = assay: Antiviral activity against 3 MOI Human cytomegalovirus Towne infected in human hTERT-BJ1 cells assessed as inhibition of viral DNA replication at 5 uM by qPCR; format: functional, organism-based; conditions: BJ; how it was run: as §5
[20] = Selectivity index, ratio of CC50 for human hTERT-BJ1 cells to EC50 for Human cytomegalovirus Towne; format: toxicity, cell-based, BJ; conditions: read-out: Selectivity Index
Human betaherpesvirus 5 [21] = assay: Antiviral activity against Human cytomegalovirus AD169 infected in human U4C-48 cells assessed as decrease in viral titer by luciferase reporter gene assay; format: functional, organism-based; conditions: Human betaherpesvirus 5, AD169, U4C-48
Human betaherpesvirus 5 [22] = assay: Antiviral activity against 0.05 MOI Human cytomegalovirus Towne infected in human hTERT-BJ1 cells assessed as decrease in IE2 gene expression at 15 uM after 24 hrs by […]; format: functional, organism-based; conditions: BJ; how it was run: as §2
Human betaherpesvirus 5 [23] = assay: Antiviral activity against Human cytomegalovirus Towne infected in human hTERT-BJ1 cells assessed as inhibition of attachment of virus particles to the cell surface at 20 uM after 2 hrs post infection by quantitative PCR; format: functional, organism-based; conditions: BJ
[24] = Cytotoxicity against HLF cells; format: cell-based; conditions: human; how it was run: as §4
Human betaherpesvirus 5 [25] = assay: Antiviral activity against Human cytomegalovirus RC256 infected in human hTERT-BJ1 cells after 1 hr by Immunostaining and Xgal staining; format: functional, organism-based; conditions: Human betaherpesvirus 5, RC256, BJ
How it was run: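 hTERT-BJ1 cells infected with HCMV RC256, a β-galactosidase-expressing recombinant Towne strain, in the presence of various compound concentrations; infected cells counted after X-Gal staining to derive EC50.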

Human betaherpesvirus 5 [26] = assay: Antiviral activity against Human cytomegalovirus Towne infected in human hTERT-BJ1 cells assessed as decrease in G6PD gene expression at 20 uM after 24 hrs by RT-PCR; format: functional, organism-based; conditions: BJ; how it was run: as §2
Human betaherpesvirus 5 [27] = assay: Antiviral activity against 3 MOI Human cytomegalovirus Towne infected in human hTERT-BJ1 cells assessed as inhibition of viral DNA replication at 20 uM by qPCR; format: functional, organism-based; conditions: BJ; how it was run: as §5
Human betaherpesvirus 5 [28] = assay: Antiviral activity against 0.05 MOI Human cytomegalovirus Towne infected in human hTERT-BJ1 cells assessed as inhibition of viral DNA replication at 5 uM by qPCR; format: functional, organism-based; conditions: BJ; how it was run: as §5

Compound: Nc1nc2c(ncn2COC(CO)CO)c(=O)[nH]1 [GANCICLOVIR]
- EC50 [1]: 5.7 µM
- EC50 (Human betaherpesvirus 5 [2]): 1.4 µM
- EC50 (Caviid betaherpesvirus 2): 25.9 µM

Compound: NC(=O)C1CCN(c2c(Cl)cncc2Cl)CC1
- EC50 [1]: 3 µM
- Activity (Human betaherpesvirus 5 [3]): Active
- inhibition (Human betaherpesvirus 5 [4]): Active
- inhibition (Human betaherpesvirus 5 [5]): Active
- inhibition (Human betaherpesvirus 5 [6]): Active
- Activity (Human betaherpesvirus 5 [7]): Active
- inhibition (Human betaherpesvirus 5 [8]): Active
- EC50 (Human betaherpesvirus 5 [2]): 2.5 µM
- Activity (Human betaherpesvirus 5 [9]): Active
- CC50 [10]: 100 µM
- Activity (Human betaherpesvirus 5 [11]): inactive
- inhibition (Human betaherpesvirus 5 [12]): inactive
- EC50 (Caviid betaherpesvirus 2): 6.2 µM
- inhibition (Human betaherpesvirus 5 [13]): Active
- selectivity ratio [14]: > 10
- inhibition (Human betaherpesvirus 5 [15]): Active
- inhibition (Human betaherpesvirus 5 [16]): Active
- EC50 (Human betaherpesvirus 5 [17]): 5 µM
- inhibition (Human betaherpesvirus 5 [18]): Active
- inhibition (Human betaherpesvirus 5 [19]): Active
- selectivity ratio [20]: > 10
- EC50 (Human betaherpesvirus 5 [21]): 5 µM
- Activity (Human betaherpesvirus 5 [22]): Active
- inhibition (Human betaherpesvirus 5 [23]): inactive
- CC50 [24]: 100 µM
- EC50 (Human betaherpesvirus 5 [25]): 3.5 µM
- Activity (Human betaherpesvirus 5 [26]): inactive
- inhibition (Human betaherpesvirus 5 [27]): Active
- inhibition (Human betaherpesvirus 5 [28]): Active
